The values below come from ChEMBL document CHEMBL4627366, “Structure-based drug design of 1,3,5-triazine and pyrimidine derivatives as novel FGFR3 inhibitors with high selectivity over VEGFR2” (Bioorg Med Chem, 2020).

What is called pIC50 is the IC50 on a negative log10 scale, so that one unit is a factor of ten.

Each structure is given as a SMILES string. pIC50: −log10 of the molar value.

In assay [1] the target is Vascular endothelial growth factor receptor 2 (Homo sapiens, UniProt P35968). Nature of the assay: Inhibition of N-terminal GST-tagged human VEGFR2 cytoplasmic domain (790-1356 end amino acid residue) expressed in baculovirus expression system preincubated for 30 to 120 mins followed by incubation with substrate and ATP for 30 mins by off-chip mobility shift assay. The method in brief:
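Recombinant VEGFR2 kinase preincubated with compound for 30 or 120 min at RT. Substrate plus ATP (75 µmol/L) added, 30 min at RT, then stopped with termination buffer and read by off-chip mobility shift. No-ATP wells set as 100% inhibition, DMSO wells as 0%. IC50 from Sigmoid-Emax nonlinear regression per experiment.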

Assay [2] has as its target Fibroblast growth factor receptor 4 (Homo sapiens, UniProt P22455). Nature of the assay: Inhibition of N-terminal GST-tagged human FGFR4 cytoplasmic domain (460-802 end amino acids residues) expressed in baculovirus expression system preincubated for 30 to 120 mins followed by incubation with substrate and ATP for 30 mins by off-chip mobility shift assay.
In assay [3] the target is Fibroblast growth factor receptor 1 (Homo sapiens, UniProt P11362). Nature of the assay: Inhibition of N-terminal GST-tagged human FGFR1 cytoplasmic domain (398-822 end amino acids residues) expressed in baculovirus expression system preincubated for 30 to 120 mins followed by incubation with substrate and ATP for 30 mins by off-chip mobility shift assay.
Chain of Fibroblast growth factor receptor 1 (P11362 whole entry, the tested form may be a part): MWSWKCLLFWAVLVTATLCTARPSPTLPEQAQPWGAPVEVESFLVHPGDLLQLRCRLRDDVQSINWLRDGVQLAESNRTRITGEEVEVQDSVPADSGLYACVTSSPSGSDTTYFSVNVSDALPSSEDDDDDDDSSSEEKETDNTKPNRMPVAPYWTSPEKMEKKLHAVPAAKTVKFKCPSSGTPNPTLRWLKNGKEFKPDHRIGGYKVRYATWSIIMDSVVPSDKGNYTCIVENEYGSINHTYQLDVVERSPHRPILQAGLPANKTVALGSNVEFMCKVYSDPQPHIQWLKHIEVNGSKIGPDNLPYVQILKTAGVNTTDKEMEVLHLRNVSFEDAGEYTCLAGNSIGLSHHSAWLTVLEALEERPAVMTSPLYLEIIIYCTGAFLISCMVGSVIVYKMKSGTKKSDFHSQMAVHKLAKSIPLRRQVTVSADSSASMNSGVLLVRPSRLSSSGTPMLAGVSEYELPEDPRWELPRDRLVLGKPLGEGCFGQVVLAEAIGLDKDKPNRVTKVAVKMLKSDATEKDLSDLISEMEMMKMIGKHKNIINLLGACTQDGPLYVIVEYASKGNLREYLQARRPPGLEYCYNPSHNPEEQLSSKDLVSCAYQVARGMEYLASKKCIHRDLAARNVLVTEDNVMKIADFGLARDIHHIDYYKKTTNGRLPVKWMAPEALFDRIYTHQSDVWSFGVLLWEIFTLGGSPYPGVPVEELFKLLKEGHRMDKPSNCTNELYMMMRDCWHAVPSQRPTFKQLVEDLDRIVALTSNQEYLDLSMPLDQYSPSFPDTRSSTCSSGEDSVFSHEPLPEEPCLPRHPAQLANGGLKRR
Assay [4] in a line: Antiproliferative activity against human UM-UC-14 cells harboring FGFR3 S249C mutation assessed as inhibition of cell growth incubated for 5 days by CellTier-Glo luminescent assay. Particulars: UMUC14, 120 h.
Assay [5] concerns the target Fibroblast growth factor receptor 2 (Homo sapiens, UniProt P21802). Briefly: Inhibition of N-terminal GST-tagged human FGFR2 cytoplasmic domain (399-821 end amino acids residues) expressed in baculovirus expression system preincubated for 30 to 120 mins followed by incubation with substrate and ATP for 30 mins by off-chip mobility shift assay.
Assay [6] has as its target Fibroblast growth factor receptor 3 (Homo sapiens, UniProt P22607). Nature of the assay: Inhibition of N-terminal GST-tagged human FGFR3 cytoplasmic domain (436-806 end amino acids residues) expressed in baculovirus expression system preincubated for 30 to 120 mins followed by incubation with substrate and ATP for 30 mins by off-chip mobility shift assay.

Chain of Vascular endothelial growth factor receptor 2 (P35968 whole entry, the tested form may be a part): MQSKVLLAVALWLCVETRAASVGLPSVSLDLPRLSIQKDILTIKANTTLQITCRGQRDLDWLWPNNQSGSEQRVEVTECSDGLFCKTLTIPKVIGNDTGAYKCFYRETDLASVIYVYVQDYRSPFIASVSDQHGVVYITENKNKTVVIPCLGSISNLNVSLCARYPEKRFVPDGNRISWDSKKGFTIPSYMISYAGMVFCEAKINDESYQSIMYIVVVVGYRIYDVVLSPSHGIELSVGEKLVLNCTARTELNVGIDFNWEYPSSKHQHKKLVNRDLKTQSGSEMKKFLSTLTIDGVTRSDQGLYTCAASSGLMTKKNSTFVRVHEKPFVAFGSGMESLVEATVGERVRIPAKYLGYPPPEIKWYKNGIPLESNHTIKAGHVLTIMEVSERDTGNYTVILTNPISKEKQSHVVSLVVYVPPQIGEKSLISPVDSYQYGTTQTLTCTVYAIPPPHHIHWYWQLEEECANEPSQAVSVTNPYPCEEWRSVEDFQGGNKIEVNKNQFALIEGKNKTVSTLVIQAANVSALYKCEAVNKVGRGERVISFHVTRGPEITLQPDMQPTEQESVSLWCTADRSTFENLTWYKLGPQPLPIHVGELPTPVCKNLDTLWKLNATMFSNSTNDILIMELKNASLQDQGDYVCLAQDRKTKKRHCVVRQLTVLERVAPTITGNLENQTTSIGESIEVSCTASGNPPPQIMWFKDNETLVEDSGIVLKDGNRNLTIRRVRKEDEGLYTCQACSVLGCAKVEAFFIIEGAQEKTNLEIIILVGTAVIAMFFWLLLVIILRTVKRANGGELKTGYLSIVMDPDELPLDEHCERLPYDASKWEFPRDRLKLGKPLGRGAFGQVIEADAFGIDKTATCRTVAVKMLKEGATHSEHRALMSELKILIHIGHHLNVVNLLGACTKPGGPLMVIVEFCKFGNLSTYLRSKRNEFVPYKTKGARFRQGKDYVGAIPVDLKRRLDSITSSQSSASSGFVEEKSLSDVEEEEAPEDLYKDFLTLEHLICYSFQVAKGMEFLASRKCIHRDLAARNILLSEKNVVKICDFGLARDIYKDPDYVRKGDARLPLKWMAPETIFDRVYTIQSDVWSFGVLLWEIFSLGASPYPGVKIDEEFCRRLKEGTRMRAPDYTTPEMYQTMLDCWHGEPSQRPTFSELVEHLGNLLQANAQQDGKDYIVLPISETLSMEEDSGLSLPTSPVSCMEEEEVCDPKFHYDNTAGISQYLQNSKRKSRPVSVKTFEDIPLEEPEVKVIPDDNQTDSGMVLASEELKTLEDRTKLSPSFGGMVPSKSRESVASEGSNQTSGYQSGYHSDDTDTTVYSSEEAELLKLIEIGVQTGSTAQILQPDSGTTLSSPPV
Chain of Fibroblast growth factor receptor 4 (P22455 whole entry, the tested form may be a part): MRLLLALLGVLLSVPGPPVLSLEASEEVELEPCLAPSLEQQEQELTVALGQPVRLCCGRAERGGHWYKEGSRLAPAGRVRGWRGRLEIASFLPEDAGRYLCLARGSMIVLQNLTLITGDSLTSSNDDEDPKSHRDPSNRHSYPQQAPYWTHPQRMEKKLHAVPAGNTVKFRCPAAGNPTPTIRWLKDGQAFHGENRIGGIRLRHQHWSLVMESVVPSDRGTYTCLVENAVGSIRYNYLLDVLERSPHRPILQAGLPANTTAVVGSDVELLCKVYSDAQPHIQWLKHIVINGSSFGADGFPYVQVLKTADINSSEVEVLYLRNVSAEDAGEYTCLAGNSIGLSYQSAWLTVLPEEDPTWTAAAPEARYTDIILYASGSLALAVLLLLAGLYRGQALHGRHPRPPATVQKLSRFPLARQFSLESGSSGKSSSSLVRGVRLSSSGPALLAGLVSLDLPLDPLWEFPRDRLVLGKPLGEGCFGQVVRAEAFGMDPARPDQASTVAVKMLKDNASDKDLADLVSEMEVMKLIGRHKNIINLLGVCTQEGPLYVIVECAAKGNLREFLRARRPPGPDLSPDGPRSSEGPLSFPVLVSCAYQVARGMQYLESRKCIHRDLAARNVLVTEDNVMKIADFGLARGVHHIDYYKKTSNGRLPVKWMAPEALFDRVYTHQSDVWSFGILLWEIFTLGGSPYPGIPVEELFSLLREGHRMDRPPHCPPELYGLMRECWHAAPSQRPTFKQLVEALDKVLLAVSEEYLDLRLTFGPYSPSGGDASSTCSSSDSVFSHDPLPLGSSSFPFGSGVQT
Chain of Fibroblast growth factor receptor 3 (P22607 whole entry, the tested form may be a part): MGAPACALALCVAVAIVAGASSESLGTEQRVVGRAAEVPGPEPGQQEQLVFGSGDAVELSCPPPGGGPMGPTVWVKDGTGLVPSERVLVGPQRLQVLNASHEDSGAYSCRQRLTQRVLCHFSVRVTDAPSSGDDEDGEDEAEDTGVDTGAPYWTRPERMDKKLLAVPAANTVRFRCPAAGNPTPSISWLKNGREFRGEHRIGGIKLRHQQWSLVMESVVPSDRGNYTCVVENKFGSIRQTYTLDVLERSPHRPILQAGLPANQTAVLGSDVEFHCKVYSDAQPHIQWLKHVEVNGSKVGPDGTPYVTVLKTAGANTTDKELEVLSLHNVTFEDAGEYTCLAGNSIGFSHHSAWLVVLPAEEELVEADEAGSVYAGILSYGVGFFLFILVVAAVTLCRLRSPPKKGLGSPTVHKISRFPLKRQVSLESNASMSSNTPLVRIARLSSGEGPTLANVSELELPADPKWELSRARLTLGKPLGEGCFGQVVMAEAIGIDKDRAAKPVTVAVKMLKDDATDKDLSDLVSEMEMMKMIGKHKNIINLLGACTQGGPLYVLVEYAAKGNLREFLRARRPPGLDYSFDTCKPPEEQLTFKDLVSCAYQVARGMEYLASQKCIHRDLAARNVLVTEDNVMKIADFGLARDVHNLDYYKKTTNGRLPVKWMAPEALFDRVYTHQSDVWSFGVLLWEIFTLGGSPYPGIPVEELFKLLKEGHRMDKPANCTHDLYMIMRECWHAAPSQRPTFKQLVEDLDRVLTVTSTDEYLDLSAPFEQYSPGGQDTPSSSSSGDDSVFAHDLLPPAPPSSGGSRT
Chain of Fibroblast growth factor receptor 2 (P21802 whole entry, the tested form may be a part): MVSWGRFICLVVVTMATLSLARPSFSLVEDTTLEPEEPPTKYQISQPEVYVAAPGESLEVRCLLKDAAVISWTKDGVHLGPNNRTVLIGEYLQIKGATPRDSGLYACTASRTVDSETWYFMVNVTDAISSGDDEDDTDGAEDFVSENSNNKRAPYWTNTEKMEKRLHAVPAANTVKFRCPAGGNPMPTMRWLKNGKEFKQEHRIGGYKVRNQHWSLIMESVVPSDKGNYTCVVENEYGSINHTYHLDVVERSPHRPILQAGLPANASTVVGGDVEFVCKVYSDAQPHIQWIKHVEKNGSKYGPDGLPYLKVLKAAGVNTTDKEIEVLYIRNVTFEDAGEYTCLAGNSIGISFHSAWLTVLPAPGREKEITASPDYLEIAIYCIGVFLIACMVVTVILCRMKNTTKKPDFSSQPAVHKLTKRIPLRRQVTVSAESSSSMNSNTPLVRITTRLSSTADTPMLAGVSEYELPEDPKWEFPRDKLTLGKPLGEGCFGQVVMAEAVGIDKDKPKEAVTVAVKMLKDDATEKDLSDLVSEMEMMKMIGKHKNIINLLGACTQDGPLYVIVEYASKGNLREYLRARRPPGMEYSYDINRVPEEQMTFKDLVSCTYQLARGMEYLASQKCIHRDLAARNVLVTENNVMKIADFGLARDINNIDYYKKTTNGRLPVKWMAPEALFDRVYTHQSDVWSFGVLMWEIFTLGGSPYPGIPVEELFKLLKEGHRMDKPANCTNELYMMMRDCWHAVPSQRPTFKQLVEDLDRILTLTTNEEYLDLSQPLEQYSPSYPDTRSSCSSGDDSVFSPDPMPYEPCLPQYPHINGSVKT

As for `CCNS(=O)(=O)c1ccccc1Nc1nc(Nc2ccc(N3CCC(N4CCN(C)CC4)CC3)c(OC)c2)ncc1CCc1cc(OC)cc(OC)c1`, in assay [1], the pIC50 was 6.53.

With `CCNS(=O)(=O)c1ccccc1Nc1nc(Nc2ccc(N3CCC(N4CCN(C)CC4)CC3)c(OC)c2)ncc1-c1cc(OC)cc(OC)c1`, the pIC50 in assay [1] was 7.42.

Consider `CCNS(=O)(=O)c1ccccc1Nc1nc(Nc2ccc(N3CCC(N4CCN(C)CC4)CC3)c(OC)c2)ncc1NC(=O)c1nc(OC)cc(OC)n1`, for which the pIC50 in assay [1] was 6.88.

Regarding `CCNS(=O)(=O)c1ccccc1Nc1nc(Nc2ccc(N3CCC(N4CCN(C)CC4)CC3)c(OC)c2)ncc1NC(=O)c1cccc(OC)c1OC`, the pIC50 in assay [1] was 6.34.

`CCNS(=O)(=O)c1ccccc1Nc1ncnc(Nc2ccc(N3CCN(C)CC3)c(OC)c2)n1`: in assay [1], the pIC50 was 6.47.

Consider `CCNS(=O)(=O)c1ccccc1Nc1ncnc(Nc2ccc(N3CCN(C)CC3)c(OCCN3CCN(C)CC3)c2)n1`, for which the pIC50 in assay [1] was 6.47.

Regarding `CCNS(=O)(=O)c1ccccc1Nc1ncnc(Nc2ccc(N3CCN(C)CC3)c(OCCCN3CCOCC3)c2)n1`, the pIC50 in assay [1] is 6.13.

`CCNS(=O)(=O)c1ccccc1Nc1nc(Nc2ccc(N3CCC(N4CCN(C)CC4)CC3)c(OC)c2)ncc1NC(=O)c1cc(C)cc(C)c1`: the pIC50 in assay [1] was 6.26.

On to `CCNS(=O)(=O)c1ccccc1Nc1ncnc(Nc2ccc(N3CCN(C)CC3)c(OCCOCCOC)c2)n1`, for which the pIC50 in assay [1] was 6.26.

Regarding `CCNS(=O)(=O)c1ccccc1Nc1ncnc(Nc2ccc(N3CCC(N4CCN(C)CC4)CC3)c(OC)c2)n1`, the pIC50 in assay [1] is 6.58.

As for `CCNS(=O)(=O)c1ccccc1Nc1nc(Nc2ccc(N3CCC(N4CCN(C)CC4)CC3)c(OC)c2)ncc1NC(=O)c1cc(OC)cc(OC)c1`, the pIC50 in assay [2] is 7.13; in assay [3], 8.68; in assay [4], 7.08; in assay [1], less than 6.00; in assay [5] it was 8.51.

With `CCNS(=O)(=O)c1ccccc1Nc1nc(Nc2ccc(N3CCC(N4CCN(C)CC4)CC3)c(OC)c2)ncc1NC(=O)c1cc(OC)nc(OC)n1`, in assay [1], the negative-log IC50 (pIC50) was 6.64.

Take `CCNS(=O)(=O)c1ccccc1Nc1ncnc(Nc2ccc(N3CCN(C)CC3)c(OCC(=O)O)c2)n1`: in assay [1], the negative-log IC50 (pIC50) is 6.92.

Consider `CCNS(=O)(=O)c1ccccc1Nc1ncnc(Nc2ccc(N3CCN(C)CC3)c(OCC(=O)OCC)c2)n1`, for which, in assay [1], the negative-log IC50 (pIC50) was 6.50.

Regarding `CCNS(=O)(=O)c1ccccc1Nc1ncnc(Nc2ccc(N3CCN(C)CC3)c(OCCOC)c2)n1`, in assay [1], the pIC50 was 6.51.

In the case of `CCNS(=O)(=O)c1ccccc1Nc1ncnc(Nc2ccc(N3CCN(C)CC3)c(OCCN3CCOCC3)c2)n1`, the pIC50 in assay [1] was 6.24.

Take `CCNS(=O)(=O)c1ccccc1Nc1nc(Nc2ccc(N3CCC(N4CCN(C)CC4)CC3)c(OC)c2)ncc1Cc1cc(OC)cc(OC)c1`: the negative-log IC50 (pIC50) in assay [6] and in assay [1] was less than 6.00 throughout.

For `CCNS(=O)(=O)c1ccccc1Nc1nc(Nc2ccc(N3CCC(N4CCN(C)CC4)CC3)c(OC)c2)ncc1NC(=O)c1cc(OC)ccc1OC`, in assay [1], the negative logarithm of the IC50 (pIC50) is 6.36.

As for `CCNS(=O)(=O)c1ccccc1Nc1nc(Nc2ccc(N3CCC(N4CCN(C)CC4)CC3)c(OC)c2)ncc1NC(=O)c1cc(O)cc(O)c1`, the pIC50 in assay [1] is 6.15.
